Key:
Pseudomonas aeruginosa [1] = assay: Antibacterial activity against Pseudomonas aeruginosa NCTC 13437 assessed as bacterial growth inhibition incubated for overnight by microbroth dilution method; assay type: functional
In short: (§1)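 Broth microdilution in Tryptic Soy Broth. DMSO stocks were diluted in TSB as 2-fold series. Overnight TSB cultures were back-diluted to OD 0.01 and mixed 1:1 with compound. Incubation was overnight at 37 °C. MIC was the lowest concentration without visible growth (<0.1 OD600). DMSO vehicle was checked at equivalent concentrations.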

Acinetobacter baumannii [2] = assay: Antibacterial activity against Acinetobacter baumannii AYE assessed as bacterial growth inhibition incubated for overnight by microbroth dilution method; assay type: functional; in short: as §1
Acinetobacter baumannii [3] = assay: Antibacterial activity against Acinetobacter baumannii ATCC 17978 assessed as bacterial growth inhibition incubated for overnight by microbroth dilution method; assay type: functional; in short: as §1
Pseudomonas aeruginosa [4] = assay: Antibacterial activity against Pseudomonas aeruginosa PAO1 assessed as bacterial growth inhibition incubated for overnight by microbroth dilution method; assay type: functional; in short: as §1
Escherichia coli [5] = assay: Antibacterial activity against Escherichia coli NCTC 12923 assessed as bacterial growth inhibition incubated for overnight by microbroth dilution method; assay type: functional; in short: as §1
Klebsiella pneumoniae [6] = assay: Synergistic antibacterial activity against Klebsiella pneumoniae NCTC 13368 assessed as rifampicin MIC at <=0.25 times MIC incubated for overnight by microbroth dilution checkerboard assay; assay type: functional
In short: (§2)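 Checkerboard microdilution under MIC conditions (TSB, overnight, 37 °C). Two-fold series of each agent were combined on one plate before bacteria were added, and single-agent MICs were measured on the same plate. FIC = sum of combination MIC/alone MIC for each agent, taken from the most synergistic well. Three independent repeats, mean ± SD. ≤0.5 was taken as strong synergy and 0.5–<1 as weak.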

Klebsiella pneumoniae [7] = assay: Synergistic antibacterial activity against […] Klebsiella pneumoniae M6 assessed as rifampicin MIC at <=0.25 times MIC incubated for overnight by microbroth dilution checkerboard assay; assay type: functional
In short: (§3)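 Checkerboard run under the MIC conditions (TSB, overnight, 37 °C). Antibiotic and lipoguanidine 2-fold series were combined on one plate before bacteria were added. Growth/no-growth was scored as for the MIC (<0.1 OD600). Single-agent MICs were measured on the same plates. Three independent repeats were done.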

Acinetobacter baumannii [8] = assay: Synergistic antibacterial activity against Acinetobacter baumannii AYE assessed as rifampicin MIC at <=0.25 times MIC incubated for overnight by microbroth dilution checkerboard assay; assay type: functional; in short: as §2
Acinetobacter baumannii [9] = assay: Synergistic antibacterial activity against Acinetobacter baumannii ATCC 17978 assessed as rifampicin MIC at <=0.25 times MIC incubated for overnight by microbroth dilution checkerboard assay; assay type: functional; in short: as §2
Pseudomonas aeruginosa [10] = assay: Synergistic antibacterial activity against Pseudomonas aeruginosa PAO1 assessed as rifampicin MIC at <=0.25 times MIC incubated for overnight by microbroth dilution checkerboard assay; assay type: functional
In short: (§4)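 Checkerboard microdilution in Tryptic Soy Broth, run like the MIC assay. Overnight TSB cultures were back-diluted to OD 0.01 and added 1:1 to the combined two-fold series of both agents, then incubated overnight at 37 °C. Growth/no-growth was called at <0.1 OD600. MICs alone were read on the same plates. FIC index came from the most synergistic well; three independent repeats, mean ± SD.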

Pseudomonas aeruginosa [11] = assay: Synergistic antibacterial activity against Pseudomonas aeruginosa NCTC 13437 assessed as rifampicin MIC at <=0.25 times MIC incubated for overnight by microbroth dilution checkerboard assay; assay type: functional; in short: as §4
Escherichia coli [12] = assay: Synergistic antibacterial activity against Escherichia coli NCTC 12923 assessed as rifampicin MIC at <=0.25 times MIC incubated for overnight by microbroth dilution checkerboard assay; assay type: functional; in short: as §2
Klebsiella pneumoniae [13] = assay: Synergistic antibacterial activity against Klebsiella pneumoniae NCTC 13368 assessed as fold change in rifampicin MIC at <=0.25 times MIC incubated for overnight by microbroth dilution checkerboard assay relative to rifampicin alone; assay type: functional; in short: as §3
Klebsiella pneumoniae [14] = assay: Synergistic antibacterial activity against […] Klebsiella pneumoniae M6 assessed as fold change in rifampicin MIC at <=0.25 times MIC incubated for overnight by microbroth dilution checkerboard assay relative to rifampicin alone; assay type: functional; in short: as §3
Acinetobacter baumannii [15] = assay: Synergistic antibacterial activity against Acinetobacter baumannii AYE assessed as fold change in rifampicin MIC at <=0.25 times MIC incubated for overnight by microbroth dilution checkerboard assay relative to rifampicin alone; assay type: functional; in short: as §2
Acinetobacter baumannii [16] = assay: Synergistic antibacterial activity against Acinetobacter baumannii ATCC 17978 assessed as fold change in rifampicin MIC at <=0.25 times MIC incubated for overnight by microbroth dilution checkerboard assay relative to rifampicin alone; assay type: functional; in short: as §2
Pseudomonas aeruginosa [17] = assay: Synergistic antibacterial activity against Pseudomonas aeruginosa PAO1 assessed as fold change in rifampicin MIC at <=0.25 times MIC incubated for overnight by microbroth dilution checkerboard assay relative to rifampicin alone; assay type: functional; in short: as §4
Pseudomonas aeruginosa [18] = assay: Synergistic antibacterial activity against Pseudomonas aeruginosa NCTC 13437 assessed as fold change in rifampicin MIC at <=0.25 times MIC incubated for overnight by microbroth dilution checkerboard assay relative to rifampicin alone; assay type: functional; in short: as §4
Escherichia coli [19] = assay: Synergistic antibacterial activity against Escherichia coli NCTC 12923 assessed as fold change in rifampicin MIC at <=0.25 times MIC incubated for overnight by microbroth dilution checkerboard assay relative to rifampicin alone; assay type: functional; in short: as §2
Klebsiella pneumoniae [20] = assay: Antibacterial activity against Klebsiella pneumoniae M6 assessed as bacterial growth inhibition incubated for overnight by microbroth dilution method
Klebsiella pneumoniae [21] = assay: Antibacterial activity against ESBL Klebsiella pneumoniae NCTC 13368 assessed as bacterial growth inhibition incubated for overnight by microbroth dilution method
Klebsiella pneumoniae [22] = assay: Synergistic antibacterial activity against Klebsiella pneumoniae NCTC 13368 assessed as rifampicin MIC at 30 microg/ml incubated for overnight by microbroth dilution checkerboard assay; assay type: functional; conditions: dose 30 µg/ml
Klebsiella pneumoniae [23] = assay: Synergistic antibacterial activity against Klebsiella pneumoniae M6 assessed as rifampicin MIC at 30 microg/ml incubated for overnight by microbroth dilution checkerboard assay; assay type: functional; conditions: dose 30 µg/ml
Acinetobacter baumannii [24] = assay: Synergistic antibacterial activity against Acinetobacter baumannii AYE assessed as rifampicin MIC at 30 microg/ml incubated for overnight by microbroth dilution checkerboard assay; assay type: functional; conditions: dose 30 µg/ml
Acinetobacter baumannii [25] = assay: Synergistic antibacterial activity against Acinetobacter baumannii ATCC 17978 assessed as rifampicin MIC at 30 microg/ml incubated for overnight by microbroth dilution checkerboard assay; assay type: functional; conditions: dose 30 µg/ml
Pseudomonas aeruginosa [26] = assay: Synergistic antibacterial activity against Pseudomonas aeruginosa PAO1 assessed as rifampicin MIC at 30 microg/ml incubated for overnight by microbroth dilution checkerboard assay; assay type: functional; conditions: dose 30 µg/ml
In short: (§5)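 Fixed-concentration combination MIC in TSB. The first agent was set in a two-fold dilution series (100 µL/well), then 50 µL/well of the second agent at a fixed concentration was added; PMBN was fixed at 30 µg/mL. Bacteria at OD 0.02 (50 µL) went into 150 µL of compounds, overnight at 37 °C. MIC was the lowest concentration without visible growth (<0.1 OD600).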

Pseudomonas aeruginosa [27] = assay: Synergistic antibacterial activity against Pseudomonas aeruginosa NCTC 13437 assessed as rifampicin MIC at 30 microg/ml incubated for overnight by microbroth dilution checkerboard assay; assay type: functional; conditions: dose 30 µg/ml; in short: as §5
Escherichia coli [28] = assay: Synergistic antibacterial activity against Escherichia coli NCTC 12923 assessed as rifampicin MIC at 30 microg/ml incubated for overnight by microbroth dilution checkerboard assay; assay type: functional; conditions: dose 30 µg/ml

Work on `NCCCCN=C(N)N` [AGMATINE] yielded an MIC (Pseudomonas aeruginosa [1]) greater than 128 µg/mL, an MIC (Acinetobacter baumannii [2]) greater than 128 µg/mL and an MIC (Acinetobacter baumannii [3]) greater than 128 µg/mL. It also gave an MIC (Pseudomonas aeruginosa [4]) greater than 128 µg/mL, an MIC (Escherichia coli [5]) greater than 128 µg/mL and an MIC (Klebsiella pneumoniae [6]) of 32 µg/mL. It also gave an MIC (Klebsiella pneumoniae [7]) of 32 µg/mL, an MIC (Acinetobacter baumannii [8]) of 16 µg/mL and an MIC (Acinetobacter baumannii [9]) of 4 µg/mL. The MIC (Pseudomonas aeruginosa [10]) was 32 µg/mL, the MIC (Pseudomonas aeruginosa [11]) was 32 µg/mL and the MIC (Escherichia coli [12]) was 32 µg/mL. For the same molecule, the “fold change (FC)” value (Klebsiella pneumoniae [13]) was 0, the “fold change (FC)” value (Klebsiella pneumoniae [14]) was 0 and the “fold change (FC)” value (Acinetobacter baumannii [15]) was 0. The “fold change (FC)” value (Acinetobacter baumannii [16]) was 0, the “fold change (FC)” value (Pseudomonas aeruginosa [17]) was 0 and the “fold change (FC)” value (Pseudomonas aeruginosa [18]) was 0. For the same molecule, the “fold change (FC)” value (Escherichia coli [19]) was 0, the MIC (Klebsiella pneumoniae [20]) was greater than 128 µg/mL and the MIC (Klebsiella pneumoniae [21]) was greater than 128 µg/mL.
`CC(C)C[C@@H]1NC(=O)[C@@H](Cc2ccccc2)NC(=O)[C@H](CCN)NC(=O)[C@@H](NC(=O)[C@H](CCN)NC(=O)[C@@H](N)[C@@H](C)O)CCNC(=O)[C@H]([C@@H](C)O)NC(=O)[C@@H](CCN)NC(=O)[C@H](CCN)NC1=O` showed an MIC (Klebsiella pneumoniae [22]) of 1 µg/mL, an MIC (Klebsiella pneumoniae [23]) of 0.5 µg/mL and an MIC (Acinetobacter baumannii [24]) of 0.25 µg/mL. It also gave an MIC (Acinetobacter baumannii [25]) of no more than 0.125 µg/mL, an MIC (Pseudomonas aeruginosa [26]) of no more than 0.125 µg/mL and an MIC (Pseudomonas aeruginosa [27]) of no more than 0.125 µg/mL. It also gave an MIC (Escherichia coli [28]) of no more than 0.125 µg/mL.
